From ChEMBL document CHEMBL5365494, “Bis-6-amidino-benzothiazole Derivative that Cures Experimental Stage 1 African Trypanosomiasis with a Single Dose” (J Med Chem, 2023)
The source made the active and inactive calls. The calls are words filed in the database; no cut-off is given here.

Key:
Trypanosoma brucei [1] = test: Antitrypanosomal activity against blood stream form of Trypanosoma brucei 221a variant assessed as parasite growth inhibition measured after 48 hrs by resazurin dye based fluorescence analysis; type: functional, organism-based
How it was run: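 Bloodstream-form T. b. brucei 221a (MiTat1.2a) in modified Iscove's medium at 37 °C, started at 2.5×10^4 mL^-1 with a concentration range. After 48 h, resazurin was added for a further 16 h. Fluorescence read at ex 545/em 590 nm. EC50 and EC90 taken from three independent replicates.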

[2] = Selectivity index, ratio of EC50 for cytotoxicity against rat L6 cells to EC50 for antitrypanosomal activity against bloodstream form of Trypanosoma brucei brucei 221a variant; type: toxicity, cell-based; settings: read-out: Ratio EC50
How it was run: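 L6 rat myoblasts seeded at 1×10^4 mL^-1 in RPMI-1640 with a compound concentration range for 6 days at 37 °C. Resazurin added for 6 h, then fluorescence read.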

Trypanosoma brucei [3] = test: Antitrypanosomal activity against blood stream form of Trypanosoma brucei 221a variant assessed as parasite growth inhibition at 0.3 nM preincubated for 24 hrs followed by subculturing with fresh medium with compounds and measured after 6 days by resazurin dye based fluorescence analysis; type: functional, organism-based; settings: time 7.0 day
How it was run: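 Bloodstream-form T. brucei seeded in flasks at 10^5 mL^-1 with a range of compound concentrations. Every 24 h parasites were sub-cultured back to 10^5 mL^-1 in continued compound presence, through day 10. Growth reported as cumulative parasite number. In a washout arm, parasites were exposed for 3 days, moved to compound-free medium and followed for 12 days.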

[4] = Apparent permeability across apical to basolateral side in MDCK-MDR1 cells at 10 uM measured for 60 mins by LC-MS/MS analysis; type: ADME, cell-based, Canis lupus familiaris; settings: dog
How it was run: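 MDCKII-hMDR1 monolayers on inserts, compound 10 μM (1% DMSO) in duplicate, 60 min at 37 °C, bidirectional, with and without elacridar 2 μM. Amprenavir as P-gp control, Lucifer yellow for monolayer integrity; compound quantified by LC–MS/MS.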

[5] = Toxicity in BALB/c mouse infected with bioluminescent Trypanosoma brucei brucei GVR35-VSL2 expressing red-shifted luciferase assessed as hunching in animal at 0.25 to 20 mg/kg, ip administered once daily for 4 days; type: organism-based; settings: in vivo, 96 h, dose 0.25-20 mg/kg, time 4 day
How it was run: (§1)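 Infected BALB/c mice (bioluminescent T. brucei, 30,000 parasites) dosed i.p. or orally once daily for 4 days starting day 4 post-infection; observed for piloerection, hunching, shaking, lack of activity and body weight change.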

[6] = Toxicity in BALB/c mouse infected with bioluminescent Trypanosoma brucei brucei GVR35-VSL2 expressing red-shifted luciferase assessed as shaking in animal at 0.25 to 20 mg/kg, ip administered once daily for 4 days; type: organism-based; settings: in vivo, 96 h, dose 0.25-20 mg/kg, time 4 day; how it was run: as §1
[7] = tested on: Trypanosoma brucei brucei; test: Antitrypanosomal activity against stage-1 bioluminescent Trypanosoma brucei brucei GVR35-VSL2 expressing red-shifted luciferase infected in BALB/c mouse assessed as reduction in parasite growth at 2 mg/kg, ip administered as single dose for 1 day starting from 4 days post infection by luciferase based bioluminescence assay; type: functional, organism-based
How it was run: (§2)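 BALB/c mice infected with 30,000 bioluminescent bloodstream-form T. brucei; dosing i.p. or oral from 4 days post-infection, single or once daily for 4 days. Monitored by in vivo imaging after i.p. d-luciferin 150 mg kg⁻¹ under isoflurane, with total body flux from dorsal plus ventral images. Cure required negativity by both in vivo and ex vivo imaging.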

[8] = tested on: Trypanosoma brucei brucei; test: Antitrypanosomal activity against stage-2 bioluminescent Trypanosoma brucei brucei GVR35-VSL2 expressing red-shifted luciferase infected in CD-1 mouse assessed as reduction in parasite growth at 10 to 20 mg/kg, ip administered daily for 3 days starting from 13 days post infection by bioluminescence based assay; type: functional, organism-based; settings: dose 10-20 mg/kg, time 3.0 day
Trypanosoma brucei [9] = test: Induction of tetracycline dependent drug resistant in Trypanosoma brucei MiTat 1.2, clone 221a assessed as outgrowth of resistant parasites at 1 to 2 ng/ml measured for 10 days; type: functional; settings: dose 1-2 ng/ml, time 10.0 day
Plasmodium falciparum = test: Antiplasmodial activity against Plasmodium falciparum 3D7 infected in human erythrocytes assessed as inhibition of asexual parasite development measured after 96 hrs by fluorescence based assay; type: functional, organism-based; settings: 3D7, Erythrocyte
How it was run: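 3D7 asexual parasites in human erythrocytes (RPMI 1640, 0.5% Albumax II, 50 μM hypoxanthine, 2 mM L-glutamine, 5% CO2), 2% parasitemia/1% hematocrit; compound in DMSO dilutions, 96 h at 37 °C. Freeze-thaw, SYBR green lysis buffer, 1 h, fluorescence ex 485/em 535 nm. Normalized to DMSO and 1 μM dihydroartemisinin; EC50 from triplicate independent dose-response curves.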

[10] = Drug localization in lysosomes of Trypanosoma brucei bloodstream form at 10 ug/ml by fluorescence microscopy; type: ADME, subcellular, Lysosome; settings: TDE = time-dependent effect, time 1-24 hrs, dose 10 µg/ml
How it was run: (§3)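 Bloodstream-form T. brucei incubated with compound 10 μg mL⁻¹ for 60 or 180 min or 24 h; fixed in 4% PFA, mounted with DAPI, imaged by fluorescence microscopy (ex 550/em 585 nm).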

[11] = Drug uptake in blood stream form of Trypanosoma brucei at 10 ug/ml incubated for 6 hrs in presence of bafilomycin Al by fluorescence microscopy; type: ADME, tissue-based; settings: dose 10 µg/ml
How it was run: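 Bloodstream-form T. brucei incubated 6 h with compound 10 μg mL⁻¹ with or without 8 nM BafA1, then imaged by fluorescence microscopy.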

[12] = Drug localization in endosome of Trypanosoma brucei bloodstream form at 10 ug/ml measured after 6 hrs in presence of bafilomycin Al by TbCatL antibody based immunofluorescence microscopy; type: ADME, subcellular; settings: dose 10 µg/ml
How it was run: (§4)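 Parasites exposed to compound 10 μg mL⁻¹ for 6 h, with or without BafA1 8 nM; fixed 4% PFA, permeabilized 0.1% Triton X-100, blocked 1% BSA, rabbit anti-TbCatL 1:200 overnight at 4 °C, then Alexa 488 anti-rabbit 2 μg mL⁻¹ 1 h at 37 °C; fluorescence microscopy.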

[13] = Drug localization in nucleus of Trypanosoma brucei bloodstream form at 10 ug/ml measured for 180 mins by fluorescence microscopy; type: ADME, subcellular; settings: 3 h, dose 10 µg/ml; how it was run: as §3
[14] = Toxicity in BALB/c mouse infected with bioluminescent Trypanosoma brucei brucei GVR35-VSL2 expressing red-shifted luciferase assessed as hunching in animal at 20 mg/kg, po administered once daily for 4 days; type: organism-based; settings: in vivo, 96 h, time 4 day; how it was run: as §1
[15] = Toxicity in BALB/c mouse infected with bioluminescent Trypanosoma brucei brucei GVR35-VSL2 expressing red-shifted luciferase assessed as shaking in animal at 20 mg/kg, po administered once daily for 4 days; type: organism-based; settings: in vivo, 96 h, time 4 day; how it was run: as §1
[16] = Toxicity in BALB/c mouse infected with bioluminescent Trypanosoma brucei brucei GVR35-VSL2 expressing red-shifted luciferase assessed as lack of activity in animal at 20 mg/kg, po administered once daily for 4 days; type: organism-based; settings: in vivo, 96 h, time 4 day; how it was run: as §1
[17] = tested on: Trypanosoma brucei brucei; test: Antitrypanosomal activity against stage-1 bioluminescent Trypanosoma brucei brucei GVR35-VSL2 expressing red-shifted luciferase infected in BALB/c mouse assessed as reduction in parasite growth by measuring curation rate at 20 mg/kg, po administered once daily for 4 days starting from 4 days post infection by luciferase based bioluminescence assay relative to control; type: functional; design: scale not given: the % may be the effect or the level left; settings: time 4 day; how it was run: as §2
[18] = tested on: Trypanosoma brucei brucei; test: Antitrypanosomal activity against stage-1 bioluminescent Trypanosoma brucei brucei GVR35-VSL2 expressing red-shifted luciferase infected in BALB/c mouse assessed as parasite killing by measuring reduction in bioluminescent signal at 20 mg/kg, ip administered as single dose starting from 4 days post infection and measured on 3 to 7 days by luciferase based bioluminescence assay; type: functional, organism-based; settings: time 3-7 day; how it was run: as §2
[19] = Drug localization in lysosomes of Trypanosoma brucei bloodstream form at 10 ug/ml measured after 6 hrs by TbCatL antibody based immunofluorescence microscopy; type: ADME, subcellular, Lysosome; settings: dose 10 µg/ml; how it was run: as §4

Question: With `CS(=O)(=O)O.CS(=O)(=O)O.N=C(N)c1ccc2nc(C3CCC(c4nc5ccc(C(=N)N)cc5s4)CC3)sc2c1` (stereo unspecified) as the molecule, how does the EC50 (Trypanosoma brucei [1]; 48 h) read?
Answer: 1 nM

Question: What about the EC90 (Trypanosoma brucei [1]; time 48 hrs) of the same molecule?
Answer: 1 nM

Question: What about the selectivity ratio [2] of the same molecule?
Answer: 26300

Question: What about the Activity (Trypanosoma brucei [3]) of the same molecule?
Answer: Active

Question: And the Papp A→B at 1 h, 10 µM [4]?
Answer: < 0.1 ×10⁻⁶ cm/s

Question: What about the Activity [5] of the same molecule?
Answer: Non-Toxic

Question: What about the Activity [6] of the same molecule?
Answer: Non-Toxic

Question: And the Activity [7]?
Answer: inactive

Question: And the Activity [8]?
Answer: inactive

Question: What about the Activity (Trypanosoma brucei [9]) of the same molecule?
Answer: inactive

Question: What about the EC50 (Plasmodium falciparum) of the same molecule?
Answer: 25.3 nM

Question: And the Drug uptake [10]?
Answer: Tde

Question: And the Drug uptake [11]?
Answer: Not Active

Question: And the Drug uptake [12]?
Answer: Not Active

Question: And the Drug uptake [13]?
Answer: Not Active

Question: What about the Activity [14] of the same molecule?
Answer: Non-Toxic

Question: And the Activity [15]?
Answer: Non-Toxic

Question: And the Activity [16]?
Answer: Non-Toxic

Question: And the Activity [17]?
Answer: 20%

Question: And the Activity [18]?
Answer: Active

Question: And the Drug uptake [19]?
Answer: Active
